Bioassay records (PubChem BioAssay)
SENP8 block-1: blocks human SENP8 cleavage of Nedd8 substrate; 360,000 tested, 0.64% active; AID 602440; Q96LD8; recombinant SENP8, Nedd8 substrate fluorescence; inhibition, % at 20 µM; in the data active means inhibition mostly above about 40%, no sharp cut-off; inactive means mostly below about 27%
Target sequence (Q96LD8 whole entry, looked up): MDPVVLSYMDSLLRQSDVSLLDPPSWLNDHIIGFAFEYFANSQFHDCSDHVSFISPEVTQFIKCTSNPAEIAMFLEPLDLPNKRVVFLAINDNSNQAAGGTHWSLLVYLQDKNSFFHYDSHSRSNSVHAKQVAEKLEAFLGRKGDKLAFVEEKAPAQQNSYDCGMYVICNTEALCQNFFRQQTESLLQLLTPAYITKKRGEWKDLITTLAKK
SENP8 block-2: blocks the human protease SENP8 | Q96LD8 | purified SENP8, Z-RLRGG-aminoluciferin cleavage, luminescence | inhibition, % at 10 µM | 330,000 tested, 1.2% active | AID 2540; in the data active means inhibition above about 50%
SENP7 inh: blocks the human protease SENP7; 330,000 tested, 1.5% active; inhibition, % at 5 µM; recombinant SENP7, Z-RLRGG-aminoluciferin luminescence, 40 min;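 active means inhibition above about 50% at the single test dose, limit read from the data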;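 further: plate controls were DMSO with enzyme for no effect and no enzyme buffer wells for full effect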
HSP90 refold inh: HSP90 refolding inhibition in rabbit reticulocyte lysate. inhibition, % at 5.6 µM. luciferase refolding luminescence, 3 h. 290,000 tested, 0.91% active. AID 1789;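 active means inhibition above the screen-wide mean plus 3 SD, computed separately per campaign, cut at about 16% in these data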;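 further: 0% = DMSO wells and 100% = 60 µM geldanamycin wells; inhibitors lower the luminescence because luciferase stays unfolded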
SENP6 block: blocks the human protease SENP6. Q9GZR1. Recombinant SENP6 catalytic domain, aminoluciferin luminescence. inhibition, % at 10 µM. 330,000 tested, 1.8% active;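 active means inhibition above about 50% at the single tested dose, limit read from the data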;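 further: plate controls were DMSO wells with enzyme for no effect and DMSO wells lacking enzyme for full effect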
SENP1 inh: blocks the human SENP1 SUMO protease catalytic domain; Q9P0U3; recombinant SENP1 catalytic domain, CyPet-SUMO1-YPet FRET cleavage; inhibition, % at 10 µM; 360,000 tested, 0.21% active; AID 624204;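 active means inhibition at least 30% at 10 µM, raw YFP signal under a set limit, fluorescence ratio 0.5 to 1.5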;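 further: 0% = enzyme with DMSO and 100% = no enzyme wells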
Target sequence (Q9P0U3 419-644 limits assumed): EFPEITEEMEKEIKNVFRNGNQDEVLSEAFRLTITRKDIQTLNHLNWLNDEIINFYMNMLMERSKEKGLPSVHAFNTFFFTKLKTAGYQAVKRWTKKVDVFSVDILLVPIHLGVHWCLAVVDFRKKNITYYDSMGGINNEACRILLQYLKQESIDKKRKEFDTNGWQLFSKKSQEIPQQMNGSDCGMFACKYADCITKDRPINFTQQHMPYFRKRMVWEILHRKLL
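Test system: hSENP1 catalytic domain, recombinant; Amount: 20 pM final SENP1 enzyme; Medium: Tris pH 8 buffer plus EDTA, NaCl, BME, BSA, NP40, catalase; Schedule: 50 min enzyme reaction, room temperature, light-protected; Technique: FRET fluorescence in CFP and YFP emission channels; Controls: no-enzyme wells low, DMSO-plus-enzyme wells high control.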
SENP8 confirm: human SENP8 inhibition, confirmed | shares compounds with SENP7 inh | Recombinant SENP8, Z-RLRGG-aminoluciferin luminescence, 60 min | inhibition, % at 12.5 µM | 6,200 tested, 40% active | AID 488912;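 active means mean inhibition across replicates above about 50%, limit read from the data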
SENP6 conf: confirmation of human SENP6 protease inhibitors; shares compounds with SENP7 inh; recombinant SENP6, Z-RLRGG-aminoluciferin luminescence; inhibition, % at 12.5 µM; 6,200 tested, 58% active; AID 488915
SENP7 confirm: human SENP7 inhibition, confirmed | shares compounds with SENP7 inh | inhibition, % at 12.5 µM | 6,200 tested, 69% active | AID 488917 | recombinant SENP7, Z-RLRGG-aminoluciferin luminescence, 40 min
Casp3 SENP sel: caspase-3 inhibition (SENP selectivity assay); shares compounds with SENP7 inh; purified caspase-3, Z-DEVD-aminoluciferin luminescence, 60 min; inhibition, % at 12.5 µM; 6,200 tested, 60% active;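 active means mean inhibition above about 50%, limit read from the data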;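 further: plate controls were enzyme with DMSO for no effect and wells without caspase-3 for full effect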
Target sequence (P42574 28-227 limits assumed): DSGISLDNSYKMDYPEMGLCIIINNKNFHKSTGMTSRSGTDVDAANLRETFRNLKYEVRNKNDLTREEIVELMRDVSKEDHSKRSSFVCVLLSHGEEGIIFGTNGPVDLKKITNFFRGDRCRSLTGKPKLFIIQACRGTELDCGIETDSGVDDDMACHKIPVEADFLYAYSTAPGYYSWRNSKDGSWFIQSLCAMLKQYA
SENP luc ctr: interferes with luciferase luminescence in SENP counter-screen; 6,200 tested, 39% active; Pre-incubated SENP8/Z-RLRGG-aminoluciferin, luciferase luminescence interference; AID 488919; inhibition, % at 12.5 µM; shares compounds with SENP7 inh;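 active means mean inhibition above about 50% when retested at one dose, limit read from the data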;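 further: plate controls were DMSO wells with completed reaction for no effect and substrate without enzyme for full effect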
The depositor's hits bear a star; . = no result given. Hits are enriched below; roughly 2.9% of the tested compounds scored in any of these assays.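 How the source made its calls, unless noted: active means mean inhibition above about 50% in the one-dose retest (limit read from the data); inactive means the rest.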

SMILES | SENP8 block-1 | SENP8 block-2 | SENP7 inh | HSP90 refold inh | SENP6 block | SENP1 inh | SENP8 confirm | SENP6 conf | SENP7 confirm | Casp3 SENP sel | SENP luc ctr
Cc1ccc(S(=O)(=O)N2CCCCC2)cc1NC(=O)COC(=O)c1cccc(O)c1 | 7 | . | . | . | . | 3 | . | . | . | . | .
c1ccc(CCNc2ncnc3c2cnn3-c2ccccc2)cc1 | 8 | 44 | 0 | 9 | 58* | 1 | 58* | 51* | 82* | 39 | 37
COCCCn1cc(CN2CC(N3CCN(Cc4cccc(C)c4)CC3)CS2(=O)=O)nn1 (centres undefined) | 13 | . | . | . | . | 0 | . | . | . | . | .
CCc1cc(C(=O)NNC(=S)Nc2cccc(C)c2)cs1 | 13 | 39 | 56* | -2 | 75* | 0 | 25 | 25 | 8 | 9 | 19
Cc1cc(C(=O)Nc2ccc(Br)cn2)sc1C | -2 | 84* | 87* | . | 84* | 0 | 81* | 87* | 97* | 78* | 64*
CC(C(=O)NC1CCCCC1)N1CCN(S(=O)(=O)c2cccs2)CC1 (centres undefined) | 2 | -4 | 5 | . | 2 | -1 | . | . | . | . | .
COc1ccccc1-n1c(=O)oc2ccc(Cl)cc2c1=O | 4 | 40 | 12 | 0 | 53* | 5 | 53* | 50* | 55* | 30 | 5
COCCNC(=O)CN(C(=O)c1ccc(N2CCCC2)nc1)c1ccc(F)c(Cl)c1 | -5 | 56* | 1 | -2 | 51* | 2 | 13 | 10 | 12 | 4 | 7
Cc1cc(N/C=C/C(=O)c2cccs2)ccc1F | -162 | 82* | 46 | 3 | 85* | -48 | 88* | 90* | 101* | 87* | 42
Cc1ccc(NC(=O)CN(C)C(=O)CSc2nccn2C)cc1 | -3 | -13 | 1 | . | -8 | 1 | . | . | . | . | .
Clc1ccc(-c2nc(-c3ccncc3)no2)c(Cl)c1 | 26 | 58* | 77* | . | 63* | 1 | 8 | 10 | 26 | 20 | 10
Cc1ccnc(NS(=O)(=O)c2ccc(NC(=O)C(C)(C)C)cc2)n1 | 6 | 4 | -2 | -6 | 89* | 2 | 12 | 11 | -3 | 1 | 3
COc1ccc(NCC(=O)Nc2cccc(C(F)(F)F)c2)cc1S(=O)(=O)N1CCOCC1 | -48 | 5 | 2 | . | -7 | 0 | . | . | . | . | .
CCCCn1c(N)c(N(CCOC)C(=O)CSc2nnc(-c3ccco3)n2CC)c(=O)[nH]c1=O | 2 | 0 | 4 | . | 0 | 0 | . | . | . | . | .
C/C(CC(C)C)=N\NS(=O)(=O)c1ccc(C)c([N+](=O)[O-])c1 | 27 | 4 | 3 | 1 | 85* | 0 | -10 | -10 | -6 | 4 | 0
CC(/C=C1\SC(=S)N(NC(=O)c2ccccc2C)C1=O)=C\c1ccccc1 | 27 | -6 | -6 | 0 | -19 | 0 | . | . | . | . | .
O=C(Nc1nnc(C2CC2)s1)C1COc2ccccc2O1 (centres undefined) | 3 | 10 | 20 | 5 | 18 | 2 | . | . | . | . | .
COc1ccc(/C=C2\SC(=S)N(CCC(=O)N3CCCCC3)C2=O)cc1 | 26 | -1 | -5 | 1 | -10 | -22 | . | . | . | . | .
Cc1ccc(NC(=O)COc2ccc3c(c2)OCO3)c(Cl)c1 | 14 | 0 | 62* | . | 21 | -1 | 12 | 6 | 7 | 4 | -2
Cc1ccc(/C=N/NC(=O)c2ccoc2C)s1 | 6 | 74* | 85* | 0 | 88* | 0 | -3 | 77* | 95* | 93* | 80*
CNC(=O)c1ccc(NC(=O)c2ccccc2OCc2c(C)noc2C)cc1 | -1 | . | . | . | . | 3 | . | . | . | . | .
NC(=NCCc1ccccc1)NC(=O)c1cc(Cl)ccc1O | -462 | 4 | 3 | . | 19 | -16 | . | . | . | . | .
CCCSc1ccc(C(=O)Nc2ccc(F)cc2F)cn1 | 14 | 36 | 68* | -1 | 52* | 3 | 1 | -1 | 19 | 22 | -7
Cc1ccccc1S(=O)(=O)NC(=O)C1(C)CCN1C(=O)COc1ccc(Cl)cc1 (centres undefined) | 13 | . | . | . | . | 1 | . | . | . | . | .
COc1ccc2c(c1)CCc1c(C(=O)NC3CCCCC3)noc1-2 | 16 | 0 | 86* | -2 | 33 | 1 | -24 | -11 | 0 | 4 | -3
SMILES | SENP8 block-1 | SENP8 block-2 | SENP7 inh | HSP90 refold inh | SENP6 block | SENP1 inh | SENP8 confirm | SENP6 conf | SENP7 confirm | Casp3 SENP sel | SENP luc ctr
CSc1ccccc1C(=O)Nc1ncc(C)s1 | -21 | -6 | 5 | 5 | 5 | 1 | . | . | . | . | .
COc1ccc(-c2cc(C(=O)Nc3ccc(C)c(C)c3)no2)cc1 | 2 | 0 | 6 | 4 | -3 | 1 | . | . | . | . | .
COc1cccc(CNC(=O)CCS(=O)(=O)c2ccccc2Cl)c1 | 1 | -1 | 5 | . | -12 | 2 | . | . | . | . | .
COc1ccc(CNc2ccc(C)c(C)c2)c(OC)c1OC | 12 | -1 | 3 | -1 | -3 | 1 | . | . | . | . | .
O=C(Nc1ccc(C(=O)O)cc1)Nc1cccc2ccccc12 | -74 | 17 | 34 | 1 | 58* | 2 | 38 | 34 | 65* | 62* | 34
COc1cccc(NC(=O)c2cccc(N3C(=O)C4C5C=CC(C5)C4C3=O)c2)c1 (centres undefined) | 11 | -13 | -2 | -4 | 1 | 1 | . | . | . | . | .
O=C(Nc1nnc(C(F)(F)F)s1)c1ccc(Br)s1 | -28 | 73* | 62* | 4 | 53* | 1 | 2 | 53* | 77* | 43 | 50
Clc1ccc(COn2nnc3ccccc32)c(Cl)c1 | -8 | 10 | 36 | 5 | 60* | 2 | 46 | 46 | 77* | 36 | 47
c1ccc2c(c1)Cn1c-2nc2ccccc21 | -1 | 81* | 91* | 5 | 92* | 2 | 90* | 88* | 99* | 95* | 86*
O=C1c2ccccc2C(=O)c2c1cccc2-n1nnc2ccccc21 | 32 | 0 | 5 | -2 | -11 | 0 | . | . | . | . | .
Cc1cc([N+](=O)[O-])ccc1N=Nc1c(N)[nH]n(-c2ccccc2)c1=O | 30 | 19 | 6 | 1 | 16 | 1 | . | . | . | . | .
Cc1c(C(=O)N2c3ccccc3CC2C)oc2ccccc12 (centres undefined) | 15 | 68* | 62* | 0 | 80* | -2 | 78* | 77* | 90* | 51* | 50
